The text below walks through data of PubChem BioAssay AID504383 (The Scripps Research Institute Molecular Screening Center, 2011).

Molecules are shown by their SMILES. The whole screen tested about 2,500 compounds, of which about 1,200 (48%) were called active. The set was probably picked from earlier hits. The list shows a part of the results. Values without a mark were called inactive.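 Rule for the calls: active = mean activation above the low control average plus 3 SD, as set in the primary screen (cut at about 12% in these data); inactive = the rest.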

For this assay, the target named is Troponin I, cardiac muscle (Homo sapiens) + Troponin T, cardiac muscle (Homo sapiens) + Troponin C, slow skeletal and cardiac muscles (Homo sapiens) (UniProt P19429+P45379+P63316). Kind of assay: calcium sensitizers of cardiac thin filaments – biochemical, IANBD-TnC fluorescence, triplicate, confirmation (AID 504383).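 Note: 0% = DMSO at 0.472 mM calcium and 100% = DMSO at 2.9 mM calcium.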 Conditions: IANBD-labeled cardiac RTF, Ca2+ sensitivity fluorescence; at 7.2 µM; active compounds read high; scaled from EC20 to saturating calcium; tested at EC20 calcium, 0.472 mM. The gist of the method:
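Assay system: labelled regulated thin filament protein complex; schedule: 15 min compound incubation with filaments at 25 °C; benchmarks: low control EC20 calcium, high control EC100 calcium; reagent: Ca2+ 0.472 mM, EC20 level; doses: one dose, 7.2 µM nominal; evaluation: fluorescence gain scaled between EC20 and EC100 calcium controls; signal: filament fluorescence intensity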
As to `Cc1c(Cl)c([N+](=O)[O-])nn1CC(=O)N1CCN(C23CC4CC(CC(C4)C2)C3)CC1`, the activation was 12% (active).

Take `COc1ccc(C(=O)/C=C/c2cn(CC(O)CN3CCOCC3)c3ccccc23)cc1` (stereo not given): the activation was 21.6% (active).

For `CSc1cccc(NC(=O)c2ccc(Cl)nc2)c1`, the activation is 15.5% (active).

For `N#C/C(=C\c1ccc(N2CCOCC2)o1)C(=O)N1CCOCC1`, the activation was 6.09%.

Take `CCn1c(CSCc2ccccc2)n[nH]c1=S`: the activation is 15.7% (active).

`COC1C(CO)OC(n2c3c(Cl)cccc3c3c4c(c5c6cccc(Cl)c6[nH]c5c32)C(=O)NC4=O)C(O)C1O` (stereo not given): the activation was 2.74%.

With `COc1cc(NC(=O)CSc2nc3ccccc3n2-c2ccccc2)c(C)cc1[N+](=O)[O-]`, the activation was 6.07%.

Turning to `Cc1c(CN2CCCC(C)C2)c(O)n(CCO)c(=O)c1C#N` (stereo not given), the activation is 11.9% (active).

For `COC(=O)c1cc2c(=O)c3ccccc3oc2nc1/C=C/N(C)C`, the activation is 5.31%.

Turning to `CCN(CC)C(=O)C(=O)c1c(-c2ccccc2)[nH]c2ccccc12`, the activation is 20.5% (active).

`Cc1c(N2C(=O)/C(=C\c3ccc(N(C)C)cc3)N(C)C2=S)c(=O)n(-c2ccccc2)n1C`: the activation is 6.77%.

For the molecule `CCCc1ccc(OCc2ccc(C(=O)NN)o2)c(OC)c1`, the activation was 7.64%.

For the molecule `O=C1CCN2C=Nc3cccc4ccc1c2c34`, the activation was 13.7% (active).

As for `Nc1c(C(=O)Nc2nccs2)sc2nc(-c3cccs3)cc(C(F)(F)F)c12`, the activation was 10.7%.

`CC(=O)NC(Cc1ccc(F)c(F)c1)C(=O)NC1CCN(S(=O)(=O)c2ccc(C)cc2)CC1` (stereo not given): the activation is 6.59%.

Turning to `CN(C)CCNC(=O)c1c(CSc2ccc(Cl)cc2)noc1C(=O)NCc1ccccc1`, the activation was 13.1% (active).

For `O=C(COC(=O)C1CC2C=CC1C2)Nc1cccc(S(=O)(=O)N2CCCCCC2)c1` (stereo not given), the activation was 5.75%.

Take `COC1=C/C(=C/c2c(N)n3c(nc2=O)sc2cc(S(C)(=O)=O)ccc23)C=CC1=O`: the activation is 10.2%.

Regarding `CC(=NNC(=O)c1ccncc1)c1ccc2ccccc2c1O`, the activation is 6.88%.

As to `CC(=O)Nc1ccc(N2C(=O)c3cccc4c(O)ccc(c34)C2=O)cc1`, the activation was 2.36%.

`COc1cccc2cc(-c3nc(-c4cccs4)cs3)c(=O)oc12`: the activation was 3.53%.

For `N=c1n(Cc2ccccc2)c2ccccc2n1CC(O)c1ccco1` (stereo not given), the activation is 29.1% (active).

In the case of `Cc1ccc(Cn2nc(C)c(NC(=O)C3(C)CC3(Br)Br)c2C)cc1` (stereo not given), the activation is 17.1% (active).

As to `CCOC(=O)Cn1nc2sc3ccccc3n2c(=O)c1=O`, the activation is 8.56%.

For the molecule `CCOC(=O)c1cnc2ccccc2c1Nc1ccc(C(=O)O)cc1`, the activation is 161% (active).

As to `CCOC(=O)CNc1ccc2c(c1)OCO2`, the activation was 15.4% (active).

With `COC(=O)c1ccc2c(c1)C(C)(C)C(/C=C/c1ccccc1O)=[N+]2C`, the activation is 7.52%.

In the case of `O=C(NC(=S)NCC1CCCO1)C(c1ccccc1)c1ccccc1` (stereo not given), the activation is 12.2% (active).

Take `COc1ccccc1C(=O)NNC(=O)CCCN1C(=O)/C(=C/c2cccs2)SC1=S`: the activation was 1.62%.

For the molecule `CCOC(=O)c1c(NCC(C)C)c2ccccc2[nH]c1=O`, the activation was 183% (active).

With `CCn1cc([N+](=O)[O-])c(C(=O)Nc2ccn(Cc3ccccc3)n2)n1`, the activation was 19.6% (active).

For the molecule `Cc1cccc(-n2c(C)cc(C=C3C(=O)c4ccccc4C3=O)c2C)c1`, the activation is 1.06%.

On to `Oc1ccccc1C=NN=Cc1c(O)ccc2ccccc12`, for which the activation was 6.43%.

`NC(=O)c1cc2ccc(O)cc2oc1=NCc1ccccc1`: the activation is 6.57%.

Consider `O=C(COC(=O)C1CCC1)NCc1ccccc1`, for which the activation was 286% (active).

For the molecule `Cc1[nH]c(C)c(S(=O)(=O)N2c3ccccc3CC2C)c1C(=O)N1CCCCC1` (stereo not given), the activation was 137% (active).

For `Cc1ccc(/C=C2/NC(=O)N(Cc3ccccc3)C2=O)s1`, the activation was 2.28%.

For the molecule `Cc1ccc(Cn2c(Sc3nnc(C)s3)nc3c2c(=O)[nH]c(=O)n3C)cc1`, the activation was 108% (active).

As to `O=C(Nc1ccc(F)cc1F)c1ccc(COc2c(F)c(F)cc(F)c2F)o1`, the activation is 4.6%.

For `Cc1ccc(C(=O)Nc2ccc3c(c2)ncn3C)cc1`, the activation is 27.7% (active).

As for `Cc1[nH]c(=S)c(C#N)c(C)c1CCC#N`, the activation is 8.9%.

Turning to `COc1ccc(/C=C2\SC(c3ccc(C)cc3)=NC2=O)cc1OC`, the activation is 12.9% (active).

On to `CCN(c1ccc(N=Cc2c(O)n(Cc3ccc(OC)cc3)c(=O)c3ccccc23)cc1)C(C)C`, for which the activation was 9.81%.

For the molecule `Cc1cc(Br)c2c(c1)C(O)(N1CCCCC1C)C(=O)N2` (stereo not given), the activation was 12.6% (active).

In the case of `Cn1nc(-c2ccccc2)c(C(=O)Nc2ccc(C(F)(F)F)cc2)c1Cl`, the activation was 26.2% (active).

As to `CC1(C)CC(=O)C(C=Nc2cc(C(=O)c3ccccc3)ccc2N)=C(O)C1`, the activation is 32% (active).

`O=C1c2ccccc2C(=O)N1c1ccc(Cc2ccncc2)cc1`: the activation is 18.1% (active).

With `Cc1cc(C=O)c(C)n1-c1ccc(Oc2ccc([N+](=O)[O-])cn2)cc1`, the activation was 4.85%.

Regarding `COc1ccc(CC/C(C)=N\NC(N)=O)cc1`, the activation is 16.2% (active).

On to `COc1cc2c3nnc(-c4ccc(F)cc4)c-3cn(Cc3cccc(C)c3)c2cc1OC`, for which the activation is 11.1%.

For `CN(C)C(CNC(=O)CSc1nc2ccccc2c(=O)n1Cc1ccco1)c1ccccc1` (stereo not given), the activation is 12.1% (active).

Turning to `CC(=O)Nc1ccc(N2C(=O)CSC2c2ccc(F)cc2)cc1` (stereo not given), the activation was 81.7% (active).

In the case of `Cc1cc(/C=C2\SC(=S)N(C)C2=O)c(C)n1-c1ccccc1O`, the activation is 33% (active).

Consider `CCOC(=O)/C(C#N)=C\c1ccc(N2CCN(C/C=C/c3ccccc3)CC2)cc1`, for which the activation was 4.67%.

For the molecule `CCCCCC(C)NC(=S)NC(=O)c1cc(S(=O)(=O)N2CCOCC2)ccc1C` (stereo not given), the activation was 6.76%.

Take `CCOC(=O)C1C(=O)C=C(/C=C/c2ccc(N(C)C)cc2)CC1c1ccccc1` (stereo not given): the activation was 5.48%.

Turning to `O=[n+]1c2c(n([O-])c3cc(F)c(N4CCCC4)cc31)CCCC2`, the activation is 259% (active).

For the molecule `CCOc1ccc2cc(/C=C/C(=O)c3ccco3)c(Cl)nc2c1`, the activation was 4.88%.

Consider `Cn1nc(-c2ccccc2)c2nc3ccccc3nc21`, for which the activation was 8.34%.

As for `CC(C)(C)c1ccc(-c2n[nH]c(=S)n2CC2CCCO2)cc1` (stereo not given), the activation was 101% (active).

With `COc1cc(/C=C2\SC(=Nc3ccc(Cl)c(C(=O)O)c3)NC2=O)c(Br)c(Br)c1O`, the activation was 54% (active).

As to `O=c1[nH]c2ccc(N=Cc3c(O)ccc4cc(Br)ccc34)cc2[nH]1`, the activation was 0.37%.

In the case of `S=C1NC2=C(CCCC2=C2SCCCS2)C(c2ccccc2)N1` (stereo not given), the activation is 23.6% (active).

For the molecule `CS(=O)(=O)N(CC(=O)O)Cc1cccc(CN(CC(=O)O)S(C)(=O)=O)c1`, the activation is 9.58%.

`CC(=O)Nc1ccc(Nc2c3c4c(cccc4n(C)c2=O)C(=O)c2ccccc2-3)cc1`: the activation was 26.1% (active).

Take `CC1(C)CC(=O)C2=C(C1)OC(N)=C(C#N)[C@@H]2c1ccccc1[N+](=O)[O-]`: the activation was 22% (active).

Turning to `O=C1CCc2cc(S(=O)(=O)NC3CCCCC3)ccc2N1`, the activation was 12.4% (active).

Take `COc1ccc(-n2c(C)cc(/C=C3\SC(=S)NC3=O)c2C)cc1`: the activation was 8.15%.

Take `O=C(O)CCC(=O)NNC(=O)c1ccc(-c2ccccc2)cc1`: the activation was 104% (active).

Turning to `CN(C)c1ccc(NC2=C([N+](=O)[O-])CS(=O)(=O)C2)cc1`, the activation is 12.2% (active).

In the case of `COc1ccc(OC)c(/C=C2/Sc3ccccc3C2=O)c1`, the activation was 5.85%.

Regarding `CN1CCN(c2nc3c(c(=O)n(C)c(=O)n3C)n2Cc2ccccc2F)CC1`, the activation is 5.62%.

In the case of `COc1cc(OC)c(OC)cc1/C=C1/Cc2ccccc2C1=O`, the activation was 8.78%.

On to `CCCCN(Cc1ccccc1)S(=O)(=O)c1ccc2c(c1)n(C)c(=O)c(=O)n2C`, for which the activation is 2.32%.

`CC(NC(=O)CN1CCC(C(N)=O)CC1)c1ccccc1` (stereo not given): the activation was 5.31%.

For the molecule `O=C(NCCN1CCOCC1)c1ccc(CS(=O)(=O)c2c(Cl)cccc2Cl)o1`, the activation was 7.99%.

As to `COc1c(Cl)ccc(Cl)c1C(=O)NCc1ccco1`, the activation is 8.15%.

Take `CC1(OC(=O)CCc2ccccc2)C(=O)C=C2C=C(c3ccc(C#N)cc3)N(C3CCCC3)C=C2C1=O` (stereo not given): the activation is 5.7%.

In the case of `CCCCN=C1N/C(=C\c2ccco2)C(=O)N1c1ccccc1`, the activation was 370% (active).

For `Cc1cc2nc3c(=O)[nH]c(=O)[nH]c3nc2c([N+](=O)[O-])c1N`, the activation is 2.96%.

Take `NS(=O)(=O)c1ccc(N2N=C(c3ccccc3)CC2c2ccccc2)cc1` (stereo not given): the activation was 31% (active).

With `CCOC(=O)c1c(-c2ccccc2)csc1NC(=O)/C(C#N)=C\c1ccc(O)c(OC)c1`, the activation was 11.3%.

As for `CCOc1cc(N(CC)CC)ccc1/C=C(/C#N)c1nc2ccccc2[nH]1`, the activation was 5.8%.

On to `COc1ccc(/C=[N+](\[O-])C2N(c3ccccc3)C(=S)SC2(C)C)cc1OC` (stereo not given), for which the activation was 5.83%.

Take `Cc1cccc(NC(=O)c2ccc(C(=O)c3ccccc3)cc2)n1`: the activation is 9.46%.

On to `Cc1ccc(S(=O)(=O)c2cc(C#N)c(=O)[nH]c2N)cc1`, for which the activation is 23.8% (active).

Turning to `OCCN1CCN(CC(O)COc2ccc(C34CC5CC(CC(C5)C3)C4)cc2)CC1` (stereo not given), the activation was 90.4% (active).

For the molecule `COc1ccccc1NS(=O)(=O)c1cc([N+](=O)[O-])ccc1N/N=C/c1c(C)[nH]c2ccccc12`, the activation is 27.9% (active).

As for `Cc1ccc(NC(=O)Cn2ccnc2)cc1C`, the activation is 6.24%.

As to `O=S(=O)(/C=C/c1ccccc1)N1CCc2ccccc2C1`, the activation is 11.1%.
